Measurements reported in ChEMBL document CHEMBL4196113, “Discovery of a First-in-Class Gut-Restricted RET Kinase Inhibitor as a Clinical Candidate for the Treatment of IBS” (ACS Med Chem Lett, 2018).
Values after ≈ are worked out from the molar mass of the structure shown. Each block holds one molecule with its values, some of them ahead of it. Active and inactive are the calls of the source. The rule behind the calls is not given here.

What was measured:
[1] = biological target: Vascular endothelial growth factor receptor 2 (Homo sapiens, UniProt P35968); assay: Inhibition of human KDR using cisbio TK biotin-peptide as substrate preincubated for 30 mins followed by substrate addition measured after 30 mins by HTRF assay
[2] = test system: Salmonella typhimurium; assay: Genotoxicity in Salmonella typhimurium TA98 by Ames test; format: toxicity, organism-based; conditions: salmonella enterica subsp. enterica serovar typhimurium
[3] = Tmax in colon contents of Sprague-Dawley rat at 10 mg/kg, po bid administered 7 doses over 3.5 days; format: ADME, organism-based, Colon content
Procedure, shortened: (§1)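 Satellite rats from the colonic hypersensitivity dosing regimen received 10 mg/kg orally twice daily, seven doses over 3.5 days. Concentrations were measured in colon contents, duodenum, jejunum, ileum, colon tissue homogenate and plasma. Cmax (ng/mL) and Tmax (h) were taken from the full time–concentration profiles.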

[4] = Cmax in colon of Sprague-Dawley rat at 10 mg/kg, po bid administered 7 doses over 3.5 days; format: ADME, organism-based; set-up: dose 10 mg/kg, route oral; procedure, shortened: as §1
[5] = biological target: T1, Epithelial discoidin domain-containing receptor 1 (Rattus norvegicus, UniProt Q63474); assay: Binding affinity to DDR1 in Sprague-Dawley rat colon tissue cell lysate using sepharose beads incubated for 45 mins by LC-MS/MS based chemoproteomics assay
T1 sequence (Q63474 whole entry): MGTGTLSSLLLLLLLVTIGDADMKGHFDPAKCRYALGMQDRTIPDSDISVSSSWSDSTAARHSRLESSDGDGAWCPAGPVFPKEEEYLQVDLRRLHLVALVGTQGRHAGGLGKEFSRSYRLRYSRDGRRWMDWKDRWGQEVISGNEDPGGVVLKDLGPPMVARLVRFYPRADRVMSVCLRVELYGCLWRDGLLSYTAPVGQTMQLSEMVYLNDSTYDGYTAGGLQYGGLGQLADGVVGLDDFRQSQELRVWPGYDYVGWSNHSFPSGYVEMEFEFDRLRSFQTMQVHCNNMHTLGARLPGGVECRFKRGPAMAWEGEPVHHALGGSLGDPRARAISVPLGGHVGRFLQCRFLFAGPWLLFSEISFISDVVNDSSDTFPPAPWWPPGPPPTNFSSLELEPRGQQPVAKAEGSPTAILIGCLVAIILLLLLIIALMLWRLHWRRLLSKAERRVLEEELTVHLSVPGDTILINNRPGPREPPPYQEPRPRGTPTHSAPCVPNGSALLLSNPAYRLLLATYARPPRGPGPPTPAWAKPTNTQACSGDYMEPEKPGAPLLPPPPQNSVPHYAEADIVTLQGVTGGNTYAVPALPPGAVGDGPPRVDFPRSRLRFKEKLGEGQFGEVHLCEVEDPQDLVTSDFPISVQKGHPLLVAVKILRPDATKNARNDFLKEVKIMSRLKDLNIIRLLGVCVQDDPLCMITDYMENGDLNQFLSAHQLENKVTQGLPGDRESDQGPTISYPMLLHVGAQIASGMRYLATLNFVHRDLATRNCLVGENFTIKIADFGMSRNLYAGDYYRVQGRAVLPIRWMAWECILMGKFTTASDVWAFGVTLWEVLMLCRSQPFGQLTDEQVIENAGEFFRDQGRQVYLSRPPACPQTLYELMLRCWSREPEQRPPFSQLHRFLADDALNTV
Procedure, shortened: (§2)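 Colon tissue was isolated from rats and analysed by kinobead chemoproteomics. Compound competed with the beads for kinase binding. Apparent affinity is reported as pKdapp and converted to Kd.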

[6] = Solubility of the compound in FaSSIF after 4 hrs; format: physicochemical
Procedure, shortened: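 Solubility was measured in fasted state simulated intestinal fluid after 4 h.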

[7] = Solubility of the compound by CLND method; format: physicochemical
Procedure, shortened: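 Kinetic solubility was measured by chemiluminescent nitrogen detection.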

[8] = Tmax in colon of Sprague-Dawley rat at 10 mg/kg, po bid administered 7 doses over 3.5 days; format: ADME, organism-based; procedure, shortened: as §1
[9] = Cmax in ileum of Sprague-Dawley rat at 10 mg/kg, po bid administered 7 doses over 3.5 days; format: ADME, organism-based; set-up: dose 10 mg/kg, route oral; procedure, shortened: as §1
[10] = Cmax in colon contents of Sprague-Dawley rat at 10 mg/kg, po bid administered 7 doses over 3.5 days; format: ADME, organism-based, Colon content; set-up: dose 10 mg/kg, route oral; procedure, shortened: as §1
[11] = Tmax in duodenum of Sprague-Dawley rat at 10 mg/kg, po bid administered 7 doses over 3.5 days; format: ADME, organism-based; procedure, shortened: as §1
[12] = biological target: Proto-oncogene tyrosine-protein kinase receptor Ret (Rattus norvegicus, UniProt G3V9H8); assay: Binding affinity to RET in Sprague-Dawley rat colon tissue cell lysate using sepharose beads incubated for 45 mins by LC-MS/MS based chemoproteomics assay; procedure, shortened: as §2
[13] = Binding affinity to DDR2 in Sprague-Dawley rat colon tissue cell lysate using sepharose beads incubated for 45 mins by LC-MS/MS based chemoproteomics assay; procedure, shortened: as §2
[14] = Cmax in plasma of Sprague-Dawley rat at 10 mg/kg, po bid administered 7 doses over 3.5 days; format: ADME, organism-based; set-up: dose 10 mg/kg, route oral; procedure, shortened: as §1
[15] = Tmax in plasma of Sprague-Dawley rat at 10 mg/kg, po bid administered 7 doses over 3.5 days; format: ADME, organism-based; procedure, shortened: as §1
[16] = AUC in Sprague-Dawley rat at 0.06 mg/kg, iv administered via bolus; format: ADME, organism-based; conditions: in vivo
Procedure, shortened: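 Male Sprague–Dawley rats received a single IV bolus. Compound was formulated as a clear solution at 0.04 mg/mL in DMSO/6% HP-beta-CD (5:95), pH 7. AUC was derived from the plasma concentration–time curve.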

[17] = Tmax in jejunum of Sprague-Dawley rat at 10 mg/kg, po bid administered 7 doses over 3.5 days; format: ADME, organism-based; procedure, shortened: as §1
[18] = test system: Rattus norvegicus; assay: Reduction in acetic acid-induced acute visceral afferent neuron sensitization in Sprague-Dawley rat acute colonic hypersensitivity model assessed as decrease in visceromotor response to colorectal distension by measuring number of abdominal contractions at 10 mg/kg, po bid administered for 3.5 days followed by acetic acid induction for 60 mins administered 5 mins post last compound dose and measured for 10 mins; format: functional, organism-based
Procedure, shortened: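 Acetic acid enema at low concentration gave a transient, noninflammatory sensitization of colonic afferents. Colorectal distension then evoked a visceromotor response, scored visually as abdominal contractions. Rats (n = 7 per group) were dosed orally at 10 mg/kg twice daily for 3.5 days and compared with acetic acid/vehicle controls. Analysis used repeated-measure two-way ANOVA with Bonferroni post-test.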

[19] = Cmax in jejunum of Sprague-Dawley rat at 10 mg/kg, po bid administered 7 doses over 3.5 days; format: ADME, organism-based; set-up: dose 10 mg/kg, route oral; procedure, shortened: as §1
[20] = Cmax in duodenum of Sprague-Dawley rat at 10 mg/kg, po bid administered 7 doses over 3.5 days; format: ADME, organism-based; set-up: dose 10 mg/kg, route oral; procedure, shortened: as §1
[21] = Tmax in ileum of Sprague-Dawley rat at 10 mg/kg, po bid administered 7 doses over 3.5 days; format: ADME, organism-based; procedure, shortened: as §1

Sequence of Vascular endothelial growth factor receptor 2 (P35968 whole entry): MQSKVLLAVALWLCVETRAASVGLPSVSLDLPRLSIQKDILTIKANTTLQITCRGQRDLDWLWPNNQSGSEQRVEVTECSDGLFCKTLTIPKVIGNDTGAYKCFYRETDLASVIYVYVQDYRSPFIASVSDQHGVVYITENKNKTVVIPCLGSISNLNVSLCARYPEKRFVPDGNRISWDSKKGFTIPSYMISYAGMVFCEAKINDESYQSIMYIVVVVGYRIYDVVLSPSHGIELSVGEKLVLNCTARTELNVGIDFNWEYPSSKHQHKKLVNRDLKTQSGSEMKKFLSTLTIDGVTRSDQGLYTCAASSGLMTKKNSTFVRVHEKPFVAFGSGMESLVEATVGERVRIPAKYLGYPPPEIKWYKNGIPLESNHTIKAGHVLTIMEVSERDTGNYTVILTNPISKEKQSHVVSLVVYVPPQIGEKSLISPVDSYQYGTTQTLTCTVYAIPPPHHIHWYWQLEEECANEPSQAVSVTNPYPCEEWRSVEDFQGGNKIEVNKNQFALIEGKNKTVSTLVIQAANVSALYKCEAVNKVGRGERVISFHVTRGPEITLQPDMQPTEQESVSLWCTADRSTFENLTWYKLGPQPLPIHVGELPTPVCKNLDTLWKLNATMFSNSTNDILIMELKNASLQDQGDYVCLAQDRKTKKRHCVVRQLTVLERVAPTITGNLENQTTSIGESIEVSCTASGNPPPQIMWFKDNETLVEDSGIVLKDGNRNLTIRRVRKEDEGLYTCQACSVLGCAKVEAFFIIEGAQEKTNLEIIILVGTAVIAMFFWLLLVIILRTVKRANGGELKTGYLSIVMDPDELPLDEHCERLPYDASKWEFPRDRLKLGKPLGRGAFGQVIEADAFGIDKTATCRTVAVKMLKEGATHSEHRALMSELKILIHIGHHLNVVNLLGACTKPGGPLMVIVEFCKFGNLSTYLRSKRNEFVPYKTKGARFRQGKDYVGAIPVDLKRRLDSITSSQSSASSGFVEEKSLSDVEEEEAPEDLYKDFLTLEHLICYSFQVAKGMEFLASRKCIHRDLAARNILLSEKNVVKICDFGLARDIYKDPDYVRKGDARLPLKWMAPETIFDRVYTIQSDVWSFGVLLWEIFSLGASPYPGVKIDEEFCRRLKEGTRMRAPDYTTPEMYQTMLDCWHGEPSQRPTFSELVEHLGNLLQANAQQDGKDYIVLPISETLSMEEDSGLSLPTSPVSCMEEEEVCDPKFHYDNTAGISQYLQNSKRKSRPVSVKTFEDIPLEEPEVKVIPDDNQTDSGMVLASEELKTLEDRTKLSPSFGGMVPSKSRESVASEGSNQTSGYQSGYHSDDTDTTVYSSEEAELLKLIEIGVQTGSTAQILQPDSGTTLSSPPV
Sequence of Proto-oncogene tyrosine-protein kinase receptor Ret (G3V9H8 whole entry): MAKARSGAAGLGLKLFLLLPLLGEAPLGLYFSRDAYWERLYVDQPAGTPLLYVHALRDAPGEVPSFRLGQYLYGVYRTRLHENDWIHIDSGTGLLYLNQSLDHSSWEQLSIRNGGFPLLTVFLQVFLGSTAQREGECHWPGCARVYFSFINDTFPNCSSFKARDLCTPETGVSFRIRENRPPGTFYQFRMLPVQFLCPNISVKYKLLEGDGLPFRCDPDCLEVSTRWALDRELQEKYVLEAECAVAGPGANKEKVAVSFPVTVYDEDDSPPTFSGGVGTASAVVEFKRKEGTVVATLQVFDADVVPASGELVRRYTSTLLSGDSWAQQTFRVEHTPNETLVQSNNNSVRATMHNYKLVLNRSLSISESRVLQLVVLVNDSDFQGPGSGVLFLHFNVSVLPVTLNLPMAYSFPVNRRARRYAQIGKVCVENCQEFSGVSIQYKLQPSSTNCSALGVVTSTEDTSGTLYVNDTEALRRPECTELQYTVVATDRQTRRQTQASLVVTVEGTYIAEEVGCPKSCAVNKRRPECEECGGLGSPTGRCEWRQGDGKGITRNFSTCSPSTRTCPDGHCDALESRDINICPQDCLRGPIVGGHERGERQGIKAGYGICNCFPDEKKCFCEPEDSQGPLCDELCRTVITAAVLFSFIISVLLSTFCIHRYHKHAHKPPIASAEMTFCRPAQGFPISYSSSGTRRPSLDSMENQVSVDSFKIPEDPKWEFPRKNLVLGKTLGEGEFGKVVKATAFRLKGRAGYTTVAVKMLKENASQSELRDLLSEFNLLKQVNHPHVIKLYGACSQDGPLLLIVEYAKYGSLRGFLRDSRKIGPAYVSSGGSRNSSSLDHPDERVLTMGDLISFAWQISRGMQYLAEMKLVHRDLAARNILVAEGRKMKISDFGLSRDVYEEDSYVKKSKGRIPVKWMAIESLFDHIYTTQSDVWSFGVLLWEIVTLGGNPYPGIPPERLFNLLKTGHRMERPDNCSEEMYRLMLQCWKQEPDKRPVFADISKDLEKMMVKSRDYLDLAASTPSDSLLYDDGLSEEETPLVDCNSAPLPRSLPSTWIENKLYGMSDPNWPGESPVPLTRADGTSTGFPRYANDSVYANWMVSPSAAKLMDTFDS

- IC50 [1]: > 1000 nM
SMILES: CCN1CCN(Cc2ccc(NC(=O)Nc3ccc(-c4ccnc(NC)c4)cc3)cc2C(F)(F)F)CC1

SMILES: CCOc1cc(-c2ccc(N)c(F)c2)c[nH]c1=O
- Activity [2]: Toxic

SMILES: COc1cc(-c2ccc(N)c(F)c2)c[nH]c1=O
- Activity [2]: Toxic

- Tmax [3]: 7 h
- Cmax [4]: 3360 ng/mL
- Kd [5]: 40 nM
- solubility at 4 h [6]: 0.4 µg/mL (≈ 0.856 µM)
- solubility kinetic [7]: 21 µM (≈ 9.82 µg/mL)
- Tmax [8]: 7 h
- Cmax [9]: 5520 ng/mL
- Cmax [10]: 288000 ng/mL
- Tmax [11]: 0 h
- Kd [12]: 20 nM
- Cmax [14]: 40 ng/mL
- Tmax [15]: 4 h
- AUC [16]: 102 ng·h/mL
- Tmax [17]: 1 h
- Cmax [19]: 12800 ng/mL
- Cmax [20]: 15700 ng/mL
- Tmax [21]: 2 h
SMILES: CCOc1cc(=O)[nH]cc1-c1ccc(CC(=O)Nc2cc(C(C)(C)C(F)(F)F)on2)c(F)c1 [GSK-3179106]
- Activity [2]: Non-Toxic
- Kd [13]: 90 nM
- Activity [18]: Active

SMILES: CCN1CCN(Cc2ccc(N)cc2C(F)(F)F)CC1
- Activity [2]: Toxic

SMILES: CC(C)(c1cc(N)no1)C(F)(F)F
- Activity [2]: Non-Toxic

SMILES: CCOc1cc(-c2ccc(N)cc2)c[nH]c1=O
- Activity [2]: Toxic
